Measurements reported in ChEMBL document CHEMBL1165965, “Synthesis and structure-activity relationships of 1,2,3,4-tetrahydropyrido[2,3-b]pyrazines as potent and selective inhibitors of the anaplastic lymphoma kinase” (Bioorg Med Chem, 2010).

Key:
[1] = target: T1, Mitogen-activated protein kinase kinase kinase 5 (Homo sapiens) (UniProt Q99683); assay: Inhibition of ASK1 at 1 uM
T1 sequence (whole entry): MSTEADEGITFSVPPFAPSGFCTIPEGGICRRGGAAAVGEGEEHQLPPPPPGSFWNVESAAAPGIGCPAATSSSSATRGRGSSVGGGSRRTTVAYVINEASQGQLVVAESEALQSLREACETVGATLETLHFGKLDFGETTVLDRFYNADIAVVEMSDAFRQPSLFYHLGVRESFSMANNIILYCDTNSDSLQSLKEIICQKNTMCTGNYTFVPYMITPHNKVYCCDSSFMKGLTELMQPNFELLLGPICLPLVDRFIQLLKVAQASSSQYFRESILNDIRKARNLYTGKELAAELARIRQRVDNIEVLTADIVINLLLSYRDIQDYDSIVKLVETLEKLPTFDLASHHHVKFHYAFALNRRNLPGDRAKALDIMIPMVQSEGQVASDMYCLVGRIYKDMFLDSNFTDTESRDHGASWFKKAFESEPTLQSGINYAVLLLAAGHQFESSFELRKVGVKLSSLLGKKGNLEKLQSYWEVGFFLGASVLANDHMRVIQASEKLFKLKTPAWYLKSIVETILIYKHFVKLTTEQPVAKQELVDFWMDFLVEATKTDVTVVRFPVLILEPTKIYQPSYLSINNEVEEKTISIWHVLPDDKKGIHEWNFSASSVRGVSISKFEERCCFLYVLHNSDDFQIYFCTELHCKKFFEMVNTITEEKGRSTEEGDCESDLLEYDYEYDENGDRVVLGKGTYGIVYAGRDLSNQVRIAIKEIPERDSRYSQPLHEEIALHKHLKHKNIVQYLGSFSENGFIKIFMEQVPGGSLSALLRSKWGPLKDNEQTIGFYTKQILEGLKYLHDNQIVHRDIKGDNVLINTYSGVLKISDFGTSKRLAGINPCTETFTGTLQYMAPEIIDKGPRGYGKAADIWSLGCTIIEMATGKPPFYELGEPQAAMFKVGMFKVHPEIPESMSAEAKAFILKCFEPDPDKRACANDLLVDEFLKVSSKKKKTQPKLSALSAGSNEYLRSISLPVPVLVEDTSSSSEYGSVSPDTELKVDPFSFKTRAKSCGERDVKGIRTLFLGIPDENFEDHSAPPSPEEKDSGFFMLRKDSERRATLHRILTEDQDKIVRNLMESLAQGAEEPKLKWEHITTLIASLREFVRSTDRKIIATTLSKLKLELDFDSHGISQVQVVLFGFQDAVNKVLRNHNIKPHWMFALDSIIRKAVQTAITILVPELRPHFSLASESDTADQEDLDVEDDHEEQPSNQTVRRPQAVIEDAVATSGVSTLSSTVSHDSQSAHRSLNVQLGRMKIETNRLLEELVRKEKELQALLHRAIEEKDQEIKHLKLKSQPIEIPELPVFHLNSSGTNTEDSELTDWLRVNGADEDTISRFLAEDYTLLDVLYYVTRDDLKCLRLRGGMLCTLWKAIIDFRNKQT
How it was run: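 Ambit KINOMEscan screen at a single concentration across a 250–400 kinase panel, recorded as percent inhibition. Selectivity was expressed as S(90), the fraction of kinases inhibited >90%.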

[2] = target: Cyclin-dependent kinase 14 (Homo sapiens) (UniProt O94921); assay: Inhibition of PFTK1 at 1 uM
Cyclin-dependent kinase 14 (Homo sapiens), sequence (O94921 whole entry): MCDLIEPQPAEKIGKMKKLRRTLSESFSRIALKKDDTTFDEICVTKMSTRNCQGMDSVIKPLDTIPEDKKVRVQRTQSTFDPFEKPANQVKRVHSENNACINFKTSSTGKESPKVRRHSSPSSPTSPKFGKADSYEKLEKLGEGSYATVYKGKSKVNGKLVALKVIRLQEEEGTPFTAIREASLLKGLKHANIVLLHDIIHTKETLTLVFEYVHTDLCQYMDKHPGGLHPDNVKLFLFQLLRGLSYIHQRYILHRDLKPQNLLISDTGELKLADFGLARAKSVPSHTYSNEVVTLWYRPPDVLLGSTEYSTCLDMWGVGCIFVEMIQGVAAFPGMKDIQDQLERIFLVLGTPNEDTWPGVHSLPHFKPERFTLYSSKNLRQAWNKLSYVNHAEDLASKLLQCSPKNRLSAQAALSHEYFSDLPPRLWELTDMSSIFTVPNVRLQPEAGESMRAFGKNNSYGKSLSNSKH

[3] = target: T2, Serine/threonine-protein kinase RIO3 (Homo sapiens) (UniProt O14730); assay: Inhibition of RIOK3 at 1 uM
T2 sequence (whole entry): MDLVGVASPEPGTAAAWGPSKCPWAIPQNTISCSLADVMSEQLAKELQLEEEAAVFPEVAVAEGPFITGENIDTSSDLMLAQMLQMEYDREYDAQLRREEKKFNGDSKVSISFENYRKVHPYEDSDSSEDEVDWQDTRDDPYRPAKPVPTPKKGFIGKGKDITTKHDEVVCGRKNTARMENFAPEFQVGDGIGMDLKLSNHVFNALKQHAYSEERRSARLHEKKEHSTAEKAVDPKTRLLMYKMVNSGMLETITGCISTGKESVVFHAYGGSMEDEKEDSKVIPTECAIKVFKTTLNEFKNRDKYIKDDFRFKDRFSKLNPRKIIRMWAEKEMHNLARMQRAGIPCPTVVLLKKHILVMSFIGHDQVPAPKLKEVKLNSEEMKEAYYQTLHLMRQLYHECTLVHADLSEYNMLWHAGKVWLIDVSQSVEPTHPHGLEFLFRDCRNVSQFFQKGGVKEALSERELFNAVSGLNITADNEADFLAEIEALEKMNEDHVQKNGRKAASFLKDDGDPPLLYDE

[4] = target: Mitogen-activated protein kinase kinase kinase 1 (Homo sapiens) (UniProt Q13233); assay: Inhibition of MAP3K1 at 1 uM
Mitogen-activated protein kinase kinase kinase 1 (Homo sapiens), sequence (Q13233 whole entry): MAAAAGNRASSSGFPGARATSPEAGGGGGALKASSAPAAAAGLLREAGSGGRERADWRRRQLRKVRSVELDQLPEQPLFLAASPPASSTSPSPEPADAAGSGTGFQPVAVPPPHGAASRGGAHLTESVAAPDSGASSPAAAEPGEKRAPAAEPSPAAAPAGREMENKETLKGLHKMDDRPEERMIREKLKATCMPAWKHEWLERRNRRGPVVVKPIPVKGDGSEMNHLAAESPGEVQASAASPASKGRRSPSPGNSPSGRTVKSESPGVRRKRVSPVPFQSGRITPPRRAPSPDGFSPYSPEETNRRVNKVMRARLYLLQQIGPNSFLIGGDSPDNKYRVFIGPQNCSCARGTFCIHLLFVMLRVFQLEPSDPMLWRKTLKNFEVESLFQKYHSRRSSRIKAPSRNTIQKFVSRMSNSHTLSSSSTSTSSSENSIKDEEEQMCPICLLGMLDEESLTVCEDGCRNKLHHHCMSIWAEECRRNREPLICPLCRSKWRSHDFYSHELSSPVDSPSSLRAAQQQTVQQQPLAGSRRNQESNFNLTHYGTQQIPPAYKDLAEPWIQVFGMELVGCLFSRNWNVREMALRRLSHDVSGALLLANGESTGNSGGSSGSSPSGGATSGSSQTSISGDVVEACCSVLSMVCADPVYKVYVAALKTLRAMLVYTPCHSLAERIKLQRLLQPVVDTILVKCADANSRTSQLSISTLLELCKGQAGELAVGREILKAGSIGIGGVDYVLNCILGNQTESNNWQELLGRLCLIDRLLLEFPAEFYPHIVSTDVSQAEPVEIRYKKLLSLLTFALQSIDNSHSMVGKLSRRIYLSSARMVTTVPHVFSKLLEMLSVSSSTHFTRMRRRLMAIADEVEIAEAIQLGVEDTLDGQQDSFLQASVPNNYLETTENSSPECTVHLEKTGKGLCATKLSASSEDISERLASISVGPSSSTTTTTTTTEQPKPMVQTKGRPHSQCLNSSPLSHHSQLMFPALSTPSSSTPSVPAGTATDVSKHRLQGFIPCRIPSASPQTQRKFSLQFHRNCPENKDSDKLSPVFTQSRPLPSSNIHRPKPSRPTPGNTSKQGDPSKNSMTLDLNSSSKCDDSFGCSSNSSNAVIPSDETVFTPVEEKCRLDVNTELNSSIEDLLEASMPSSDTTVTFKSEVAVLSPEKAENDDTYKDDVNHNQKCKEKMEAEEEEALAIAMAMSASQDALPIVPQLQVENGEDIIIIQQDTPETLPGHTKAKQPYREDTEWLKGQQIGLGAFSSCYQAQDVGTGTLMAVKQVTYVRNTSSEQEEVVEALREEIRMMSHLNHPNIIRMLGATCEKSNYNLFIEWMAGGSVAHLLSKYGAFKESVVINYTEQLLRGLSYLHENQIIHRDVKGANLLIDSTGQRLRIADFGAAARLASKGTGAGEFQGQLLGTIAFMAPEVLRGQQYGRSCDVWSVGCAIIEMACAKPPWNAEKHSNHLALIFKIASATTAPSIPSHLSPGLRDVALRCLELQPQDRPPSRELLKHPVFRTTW

Measured: inhibition

CN1CCN(c2ccc(-c3cnc4c(c3)N(Cc3cc(F)ccc3F)CCN4)cn2)CC1
< 50%: all assays above

O=C(c1ccc(-c2cnc3c(c2)N(Cc2cc(Cl)ccc2C(F)(F)F)CCN3)cc1)N1CCC(N2CCCC2)CC1
< 50%: [1] | [3]

O=C(c1ccc(-c2cnc3c(c2)N(Cc2cc(Cl)ccc2C(F)(F)F)CCN3)cc1)N1CCCCC1
< 50%: [1] | [3]

CN1CCN(c2ccc(-c3cnc4c(c3)N(Cc3c(F)ccc(F)c3Cl)CCN4)cn2)CC1
< 50%: all assays above

COC1CCN(C(=O)c2ccc(-c3cnc4c(c3)N(Cc3cc(Cl)ccc3C(F)(F)F)CCN4)cc2)CC1
< 50%: [1] | [3]

O=C(O)c1ccc(-c2cnc3c(c2)N(Cc2cc(Cl)ccc2C(F)(F)F)CCN3)cc1
< 50%: [1] | [3]

CC(=O)N1CCN(c2cc(-c3cnc4c(c3)N(Cc3cc(Cl)ccc3C(F)(F)F)CCN4)ccn2)CC1
< 50%: all assays above

FC(F)(F)c1ccc(Cl)cc1CN1CCNc2ncc(-c3ccnc(N4CCNCC4)c3)cc21
< 50%: all assays above

CN1CCN(c2ccc(-c3cnc4c(c3)N(Cc3cc(Cl)ccc3C(F)(F)F)CCN4)cn2)CC1
< 50%: all assays above

CN1CCN(c2ccc(-c3cnc4c(c3)N(Cc3cc(Cl)ccc3Cl)CCN4)cn2)CC1
< 50%: all assays above
